# Data: ChEMBL document CHEMBL3259545, “Novel pyrrolobenzoxaboroles: design, synthesis, and biological evaluation against Trypanosoma brucei” (Eur J Med Chem, 2014)
# Key:
# [1] = test system: L929; assay: Cytotoxicity against mouse L929 cells assessed as cell viability after 72 hrs by alamar blue assay; format: cell-based; conditions: L929, 72 h
# Procedure, shortened: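 L929 mouse fibroblasts grown in DMEM with 10% FBS and 1% penicillin/streptomycin, kept sub-confluent. Seeded from a 1 × 10⁴/mL suspension, attached overnight, then medium renewed and DMSO-diluted compounds added. Incubated 72 h at 37 °C, 5% CO₂. Resazurin added for another 3–4 h, fluorescence read at ex 544/em 590 nm.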
# [2] = test system: Trypanosoma brucei brucei; assay: Antitrypanosomal activity against Trypanosoma brucei brucei 427 after 72 hrs by alamar blue assay; format: functional, organism-based; conditions: Trypanosoma brucei, 427, 72 h
# Procedure, shortened: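 Bloodstream T. b. brucei 427 kept in log phase in HMI-9 with 10% FBS, 10% Serum Plus and penicillin/streptomycin, subcultured every 2–3 days. Final density 1.0 × 10⁵/mL with 0.4% DMSO, exposed to serially diluted compounds for 72 h at 37 °C, 5% CO₂. Resazurin added for another 2–4 h, fluorescence read at ex 544/em 590 nm. IC50 from sigmoidal fits of triplicate points.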
# [3] = test system: Trypanosoma brucei brucei; assay: Trypanocidal activity against bloodstream stage of Trypanosoma brucei brucei infected in acute BALB/c mouse assessed as animal survival rate at 50 mg/kg, ip bid administered for 5 days initiated 24 hrs post infection; format: functional; conditions: route intraperitoneal
# Procedure, shortened: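 Female BALB/c mice infected i.p. with 600 T. b. brucei 221 bloodstream parasites; from 24 h post-infection, dosed 50 mg/kg i.p. twice daily for 5 days in 5% ethanol/45% sterile deionized water/50% PEG400. Parasitaemia was checked on trypan-blue-stained tail-vein blood smears every other day for 10 days, then weekly; survival was followed to day 30.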
# [4] = test system: Trypanosoma brucei brucei; assay: Trypanocidal activity against bloodstream stage of Trypanosoma brucei brucei infected in acute BALB/c mouse assessed as clearance of blood parasite on day 30 at 50 mg/kg, ip bid administered for 5 days initiated 24 hrs post infection; format: functional; conditions: route intraperitoneal
# Procedure, shortened: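 Female BALB/c mice infected i.p. with 600 T. b. brucei 221 parasites. Starting 24 h after infection, compounds were given i.p. at 50 mg/kg twice daily for 5 days, in 5% ethanol/45% water/50% PEG400. Untreated mice served as controls. Parasitemia was checked by trypan-blue-stained tail-vein blood smears every other day for ten days, then weekly, with survival followed to day 30.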
Structure (SMILES),IC50 [1],IC50 [2],survival at 50 mg/kg [3],Activity [4]
Nc1ccc(C(=O)c2ccn(-c3ccc4c(c3)B(O)OC4)c2)cc1,3.9 µg/mL,0.03 µg/mL,100%,100%
CC(=O)c1ccn(-c2ccc3c(c2)B(O)OC3)c1,> 10 µg/mL,0.56 µg/mL,,
OB1OCc2ccc(-n3cccc3Sc3ccc(Cl)cc3)cc21,> 10 µg/mL,1.16 µg/mL,,
O=C(c1ccccc1Cl)c1cccn1-c1ccc2c(c1)B(O)OC2,> 10 µg/mL,0.7 µg/mL,,
NCCCC(=O)c1ccn(-c2ccc3c(c2)B(O)OC3)c1,> 10 µg/mL,4.02 µg/mL,,
OB1OCc2ccc(-n3cccc3Sc3ccc(Cl)c(Cl)c3)cc21,> 10 µg/mL,> 5 µg/mL,,
OB1OCc2ccc(-n3ccc4ccccc43)cc21,> 10 µg/mL,> 5 µg/mL,,
O=C(c1ccc(Cl)cc1Cl)c1cccn1-c1ccc2c(c1)B(O)OC2,> 10 µg/mL,1.43 µg/mL,,
O=C(NC1CCCCC1)c1cccn1-c1ccc2c(c1)B(O)OC2,> 10 µg/mL,2.85 µg/mL,,
OB1OCc2ccc(-n3ccc(Cc4ccccc4)c3)cc21,> 10 µg/mL,2.17 µg/mL,,
CCNC(=O)c1cccn1-c1ccc2c(c1)B(O)OC2,> 10 µg/mL,1.85 µg/mL,,
CNC(=O)c1cccn1-c1ccc2c(c1)B(O)OC2,> 10 µg/mL,0.86 µg/mL,,
CCCC(=O)c1ccn(-c2ccc3c(c2)B(O)OC3)c1,> 10 µg/mL,0.11 µg/mL,,
O=C(c1ccn(-c2ccc3c(c2)B(O)OC3)c1)c1ccc(Cl)cc1Cl,> 10 µg/mL,1.12 µg/mL,,
COc1ccc(Sc2cn(-c3ccc4c(c3)B(O)OC4)c3ccccc23)cc1,> 10 µg/mL,> 5 µg/mL,,
CC(=O)c1cccn1-c1ccc2c(c1)B(O)OC2,> 10 µg/mL,0.69 µg/mL,,

Structure (SMILES),IC50 [1],IC50 [2],survival at 50 mg/kg [3],Activity [4]
O=C(NCc1ccccc1)c1cccn1-c1ccc2c(c1)B(O)OC2,> 10 µg/mL,0.8 µg/mL,,
O=[N+]([O-])c1ccc(Sc2cn(-c3ccc4c(c3)B(O)OC4)c3ccccc23)cc1,> 10 µg/mL,> 5 µg/mL,,
O=C(c1cccc(Cl)c1)c1ccn(-c2ccc3c(c2)B(O)OC3)c1,> 10 µg/mL,0.35 µg/mL,,
OB1OCc2ccc(-n3cc(Sc4ccccc4O)c4ccccc43)cc21,> 10 µg/mL,> 5 µg/mL,,
OB1OCc2ccc(-n3cc(Sc4ccc(Cl)c(Cl)c4)c4ccccc43)cc21,> 10 µg/mL,> 5 µg/mL,,
O=C(c1ccc(F)cc1)c1cccn1-c1ccc2c(c1)B(O)OC2,> 10 µg/mL,0.4 µg/mL,,
O=C(c1ccc(Cl)cc1)c1ccn(-c2ccc3c(c2)B(O)OC3)c1,> 10 µg/mL,0.21 µg/mL,,
O=C(NCCc1ccccc1)c1cccn1-c1ccc2c(c1)B(O)OC2,> 10 µg/mL,0.68 µg/mL,,
COc1ccc(S(=O)(=O)c2cn(-c3ccc4c(c3)B(O)OC4)c3ccccc23)cc1,> 10 µg/mL,> 5 µg/mL,,
Cc1cccc(C(=O)c2ccn(-c3ccc4c(c3)B(O)OC4)c2)c1,> 10 µg/mL,0.09 µg/mL,,
O=C(c1ccccc1)c1cccn1-c1ccc2c(c1)B(O)OC2,> 10 µg/mL,0.34 µg/mL,,
COc1ccc(C(=O)c2ccn(-c3ccc4c(c3)B(O)OC4)c2)cc1,> 10 µg/mL,0.11 µg/mL,,
Cc1ccccc1C(=O)c1ccn(-c2ccc3c(c2)B(O)OC3)c1,> 10 µg/mL,0.56 µg/mL,,
O=C(CCc1ccccc1)c1ccn(-c2ccc3c(c2)B(O)OC3)c1,> 10 µg/mL,0.19 µg/mL,,
O=C(c1ccc(F)cc1)c1ccn(-c2ccc3c(c2)B(O)OC3)c1,> 10 µg/mL,0.16 µg/mL,,
